Data: ChEMBL document CHEMBL1287755, “Design, synthesis and inhibition activity of novel cyclic peptides against protein tyrosine phosphatase A from Mycobacterium tuberculosis” (Bioorg Med Chem, 2010)

Legend:
[1] = target: T1, Low molecular weight protein-tyrosine phosphatase A (Mycobacterium tuberculosis, UniProt P9WIA1); test: Inhibition of Mycobacterium tuberculosis recombinant protein tyrosine phosphatase A by Lineweaver-Burke plot analysis
T1 sequence (P9WIA1 whole entry): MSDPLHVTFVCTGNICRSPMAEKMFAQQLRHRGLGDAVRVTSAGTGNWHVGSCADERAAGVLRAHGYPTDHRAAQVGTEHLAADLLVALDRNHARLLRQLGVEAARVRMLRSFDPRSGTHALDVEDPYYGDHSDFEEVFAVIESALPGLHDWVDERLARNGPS
How it was run: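 Recombinant wild-type MPtpA (purified, purity by SDS-PAGE, concentration from A280) held at 1 µM. Phosphatase activity measured at 25 °C in 0.1 M Tris, 0.15 M NaCl, 1 mM EDTA, pH 7.5, with pNPP substrate. p-Nitrophenol release read at 405 nm. Inhibitors added from methanol, final methanol ≤3% v/v. Inhibitor typically 10–50 µM, substrate 100–300 µM. Triplicate assays. Mode of inhibition from double-reciprocal plots. Ki taken from a plot of Km/Vmax versus [I].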

[2] = target: T2, Low molecular weight protein-tyrosine phosphatase A (Mycobacterium tuberculosis) (UniProt P9WIA1); test: Binding affinity to Mycobacterium tuberculosis recombinant protein tyrosine phosphatase A by circular dichroism spectral analysis
T2 sequence (whole entry): T1 sequence (P9WIA1 whole entry)
How it was run: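 Far-UV CD of recombinant MPtpA at 25 °C in Tris buffer, 10 mm quartz cell. Spectra taken over 195–240 nm at 50 nm/min with 4 s response. Buffer blank containing the ligand subtracted. Protein:peptide ratio titrated from 2:1 up to 1:6. Changes followed at the α-helix minima, 208 and 222 nm, and a binding constant was derived from the titration.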

[3] = target: T2, Low molecular weight protein-tyrosine phosphatase A (Mycobacterium tuberculosis); test: Binding affinity to Mycobacterium tuberculosis recombinant protein tyrosine phosphatase A by fluorescence quenching assay
How it was run: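 Intrinsic tryptophan fluorescence of MPtpA, held at 2 µM, recorded at 20 °C in a 10 mm quartz cuvette. Emission maximum at 340 nm followed during titration with the peptide, up to a 1:10 protein:peptide ratio. Data fitted to Stern–Volmer (F0/F = 1 + Ksv[Q]) and Scatchard plots to give quenching and binding constants.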

Compound | Ki [1] [µM] | Kb [2] | Kb [3]
O=C1CNC(=O)CNC(=O)[C@@H]([C@@H](Nc2ccccc2)c2ccccc2)CN1 | 85.5 | 4.7 ×10⁴ /M | 4.87 ×10⁴ /M
O=C1CNC(=O)[C@H](Cc2ccc(O)cc2)NC(=O)[C@@H]([C@@H](Nc2ccccc2)c2ccccc2)CN1 | 8 | 1.2 ×10⁵ /M | 1.5 ×10⁵ /M
O=C1CNC(=O)CNC(=O)[C@@H]([C@@H](Nc2ccccc2)c2ccco2)CN1 | 215 | 2.95 ×10⁴ /M | 2.99 ×10⁴ /M
C[C@@H]1NC(=O)[C@H](C)NC(=O)[C@@H]([C@@H](Nc2ccccc2)c2ccccc2)CNC1=O | 220 | 1.1 ×10⁴ /M | 1 ×10⁴ /M
C[C@@H]1NC(=O)[C@H](C)NC(=O)[C@H](C)NC(=O)[C@@H]([C@@H](Nc2ccccc2)c2ccccc2)CNC1=O | 199 | 3.3 ×10⁴ /M | 3.27 ×10⁴ /M
O=C1CNC(=O)[C@@H]([C@@H](Nc2ccccc2)c2ccccc2)CN1 | 140 | 3.6 ×10⁴ /M | 3.41 ×10⁴ /M
O=C1CC[C@H](C(=O)O)NC(=O)[C@@H]([C@@H](Nc2ccccc2)c2ccccc2)CN1 | 36.3 | 8.5 ×10⁴ /M | 8.89 ×10⁴ /M
